High-throughput results as filed in PubChem.
Apaf1 activ: activators of human Apaf-1 apoptosome; O14727; Apaf-1 apoptosome caspase-3 activation, DEVD-Rh110 fluorescence; stronger effect = lower value; activity change, negative = activation, % at 20 µM; hit rate 0.31% among 330,000; AID 489031;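 active means activity change at or below -40% at 20 µM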
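Material: biochemical Apaf-1 apoptosome reconstitution; Medium: 20 mM HEPES buffer, pH 7.5, containing CHAPS and BSA; Reagent: dATP, cytochrome c, and (Z-DEVD)2-Rh110 caspase-3 substrate; Times: 30 min preincubation, 50 min reaction, room temperature; Signal: Rh110 fluorescence, excitation 480 nm, emission 540 nm; Measure: Caspase-3 activity via Apaf-1.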
Rh110 act interf: counter-screen for Apaf-1 activators: fluorescence interference; Rh110 fluorescence interference, quenched caspase reaction, Ex480/Em540; fluorescence interference (activity change), % at 20 µM, hits read low; 980 tested, under 10 active; shares compounds with Apaf1 activ;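 active means mean activity change at or below -40% when tested at 20 µM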
Apaf-1 act conf2: confirmation of human Apaf-1 activators | shares compounds with Apaf1 activ | reconstituted apoptosome caspase-3 activity, DEVD-Rh110 fluorescence; stronger effect = lower value | activity change, negative = activation, % at 20 µM | hit rate 5% among 980 | AID 504617;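 active means mean activity change at or below -40%, meaning activation of 40% or more, at 20 µM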
Apaf1 act interf: Apaf-1 activator counter-screen fluorescence artifact; shares compounds with Apaf1 activ; fluorescence interference counterscreen, Apaf-1 activator assay; EC50, µM; 55 tested, under 10 active; AID 588592; call rule not given here
Starred values were filed as active, the others as inactive; . = not tested or not shown. These entries were drawn from the full list.

SMILES	Apaf1 activ	Rh110 act interf	Apaf-1 act conf2	others
CCCCCn1c(NC(=O)c2ccco2)c(S(=O)(=O)c2ccc(C)cc2)c2nc3ccccc3nc21	63	.	.
O=C(Nc1nc2ccsc2c(=O)s1)c1ccco1	-136*	0	-56*	Apaf1 act interf=>100
Clc1cccc(Cl)c1CNC1CCCC1	-48*	-2	2
Nc1c2c(nc3ccccc13)CCCC2	-4	.	.
CCN(CC)S(=O)(=O)c1ccc(N/N=C(\C)c2ccc3c(c2)OCO3)c([N+](=O)[O-])c1	-41*	5	4
C#CCOCCOCCOCCNc1nc(N2CCN(C(=O)CCCCCCCCCCNC(=O)[C@H](CO)n3cc(CCCSC)nn3)CC2)nc(N2CCN(C(=O)CCCCCCCCCCNC(=O)[C@H](CCCN=C(N)N)n3cc(C[C@@H](C)CC)nn3)CC2)n1	45	.	.
O=C(Nc1ncccn1)c1cccc(F)c1	-48*	1	10
NC(N)=NC(N)=Nc1cccc2ccccc12	83	.	.
CN(C)CCCN(C(=O)c1ccc(S(=O)(=O)N2CCCCC2)cc1)c1nc2cc3c(cc2s1)OCO3	42	.	.
C#CCOCCOCCOCCNc1nc(N2CCN(C(=O)[C@H]([C@@H](C)CC)n3cc([C@@H](N)Cc4ccc(O)cc4)nn3)CC2)nc(N2CCN(C(=O)[C@H](Cc3cc4ccccc4[nH]3)n3cc([C@@H](N)C(C)CC)nn3)CC2)n1 (some centres undefined)	49	.	.
C/C(=C\C(=S)Nc1ccccc1)Nc1cccc2ccccc12	97	.	.
Cc1c(C(=O)Nc2ccc(S(=O)(=O)N(C)C3CCN(C)CC3)cc2)oc2ccccc12	53	.	.
O=C(O)CCC1c2cc3c4cc2OC2Oc5cc6c(cc51)C(CCC(=O)O)c1cc5c7cc1OC(O6)c1cc6cc(c1)Oc1cc(cc(C(=O)O)c1)Oc1cc8cc(c1)C(Oc1cc(c(cc1C5CCC(=O)O)C3CCC(=O)O)OC(O4)c1cc(cc(c1)Oc1cc(cc(C(=O)O)c1)O8)Oc1cc(cc(C(=O)O)c1)Oc1cc(cc2c1)Oc1cc(cc(C(=O)O)c1)O6)O7 (centres undefined)	99	.	.
O=C(c1ccc2ncsc2c1)N1CCCC(C(F)(F)F)C1 (centres undefined)	42	.	.
Fc1ccc(NC(=S)Nc2cccc3cnccc23)cc1	95	.	.
COc1ccc(NC(=O)N2CCCC2C(=O)Nc2ccccc2)cc1 (centres undefined)	-41*	1	13
C#CCOCCOCCOCCNc1nc(N2CCN(C(=O)CCCCCCCCCCNC(=O)[C@H](CCCN=C(N)N)n3cc(C[C@@H](C)CC)nn3)CC2)nc(N2CCN(C(=O)CCCCCCCCCCNC(=O)[C@@H]([C@H](C)CC)n3cc(CCCCCN)nn3)CC2)n1	80	.	.
CC(=O)c1c(C)[nH]c(C(=O)CSc2ccc(F)cc2)c1C	-213*	5	5
CC(=O)NC1=C(N(C)C2CCS(=O)(=O)C2)C(=O)c2ccccc2C1=O (centres undefined)	54	.	.
CCOC(=O)C1CCN(C(=O)Nc2ccc3nc(-c4ccco4)c(-c4ccco4)nc3c2)CC1	70	.	.
COc1ccc(-c2cc(-c3ccc(F)cc3)nc(N3CCN(C)CC3)n2)cc1	65	.	.
Cc1ccc2c(c1)C(O)(C1COC(C)(C)CC1=O)C(=O)N2C (centres undefined)	-573*	-4	8
CC1CCCC(NC(=O)COC(=O)CCC(=O)c2cccs2)C1C (centres undefined)	-273*	0	12
CC(C)c1ccc(NC(=O)C2CC(=O)N(C3CCCC3)C2)cc1 (centres undefined)	-96*	4	4
CCCN(CC(=O)Nc1ccccc1C)C(=O)C1CCCN(C(=O)c2ccc(Cl)cc2)C1 (centres undefined)	48	.	.
SMILES	Apaf1 activ	Rh110 act interf	Apaf-1 act conf2	others
CCn1c(=O)c([N+](=O)[O-])c(NC2CCS(=O)(=O)C2)c2ccccc21 (centres undefined)	-162*	12	12
CCCN[C@H]1CCc2nc(N)sc2C1	-2	.	.
CN(CCO)C(=O)c1c(NC(=O)c2ccccc2)sc2c1CCCC2	-362*	12	18
Nc1cc(N)c(OCC(F)(F)F)cc1OCC(F)(F)F	84	.	.
CC(C)(C)c1ccc(-c2nn(CCC#N)cc2/C=N/O)cc1	50	.	.
CN1CCN(CCc2nc3cc(NC(=O)COc4ccccc4)ccc3n2C)CC1	57	.	.
COC(=O)c1ccc(NC(=S)N2CCN(Cc3ccc(Cl)cc3)CC2)cc1	-350*	7	10
O=C1C=C(Nc2ccccc2O)c2ccccc2C1=O	96	.	.
Cc1ccc(-c2cc(C(=O)NCCCN3CCOCC3)c3ccc(Cl)c(C)c3n2)cc1	55	.	.
C=C(C)C(=O)Nc1cccc(C2=NOC3(C2)C[C@@H](C(N)=O)N(C(=O)CCCCC)C3)c1 (some centres undefined)	-333*	5	-121*	Apaf1 act interf=>100
CCN1CCN(Cc2ccc(NC(=O)c3ccc(C)c(NC(=O)c4cc(-c5ccc(Br)cc5)n[nH]4)c3)cc2C(F)(F)F)CC1	45	.	.
Cc1ccc2[nH]c3c(c2c1)CN(C(=O)CN1CCN(c2cccc(C)c2C)CC1)CC3	43	.	.
COC(=O)c1cccc(-c2ccc(C(c3c(C)[nH][nH]c3=O)c3c(C)[nH][nH]c3=O)o2)c1	81	.	.
CC1(C)Cc2c(sc(NC(=O)COc3cccc4ccccc34)c2C#N)C(C)(C)N1	46	.	.
COc1ccccc1C(=O)Nc1ccc(Oc2nnc(-c3ccc(C)cc3)c3ccccc23)cc1	40	.	.
Cc1ccc(NC(=O)N(CCC#N)Cc2ccccc2)cc1	-471*	-13	2
CC(C)c1nccn1S(=O)(=O)c1cc(Cl)ccc1Cl	-41*	-1	7
Oc1cccc2c(NC(=S)Nc3ccc(OC(F)F)cc3)cccc12	65	.	.
C#CCOCCOCCOCCNc1nc(N2CCN(C(=O)[C@H](CCCCN)n3cc(CCCC)nn3)CC2)nc(N2CCN(C(=O)[C@H](CCCCN)n3cc(CCCC)nn3)CC2)n1	50	.	.
Cc1ccc(F)c(NC(=S)Nc2cccc3ccccc23)c1	78	.	.
COc1ccc(C[C@H]2CN3C(=NC[C@@H]3Cc3ccccc3)N2CCNC(=O)CCC2CCCCC2)cc1	52	.	.
Cc1cc(C)cc(NC(=O)C2CCN(S(C)(=O)=O)CC2)c1	-67*	1	0
COc1ccc(-c2nc(-c3ccc(Br)o3)no2)cc1OC	-45*	7	17
Cn1c2ccccc2c(=O)n2c(=O)c3ccccc3cc12	98	.	.
COc1ccc([C@@H]2CC=C(C(=O)O)[C@H](c3cccc(Cl)c3)N2S(=O)(=O)c2ccc(Cl)cc2)cc1	-73*	-3	19
SMILES	Apaf1 activ	Rh110 act interf	Apaf-1 act conf2	others
Cc1cc(C)n2nc(SC(C)C(=O)N(C)c3ccccc3)nc2n1 (centres undefined)	-54*	1	10
CC1CC2(CCCCC2)N2C(=O)C(=O)c3cccc1c32 (centres undefined)	41	.	.
O=C(N/N=C\c1ccc(-c2ccccc2[N+](=O)[O-])o1)C1COc2ccccc2O1 (centres undefined)	79	.	.
Cc1cc(N)ccc1N1CCCC1	65	.	.
CCN1C(=C(C#N)C#N)C=Cc2cc(C)ccc21	-49*	5	8
Fc1ccc(/C=N/Nc2nc3ccccc3[nH]2)cc1F	-64*	-4	13
N/C(=N\OC(=O)c1ccc(Cl)c([N+](=O)[O-])c1)c1ccccc1	-57*	7	14
COc1ccccc1NC(=O)c1nc[nH]c1C(=O)Nc1ccccc1OC	95	.	.
COc1ccc(C[C@H]2CN3C(=NC[C@@H]3Cc3ccccc3)N2C[C@H](C)NC(=O)CCC2CCCCC2)cc1	52	.	.
CCN(CC)CCOC(=O)c1ccc(N/C=C(/C#N)c2nc(-c3ccc4c(c3)OCO4)cs2)cc1	60	.	.
Cc1ccc(/C=N/NC(=O)CNC(=O)c2ccc(S(=O)(=O)N3CCCC3)cc2)o1	-522*	11	8
